Experimental findings from ChEMBL document CHEMBL1131104, “Bicyclic acylguanidine Na+/H+ antiporter inhibitors” (J Med Chem, 1998) are described below.

SMILES strings stand for the structures.

Assay [1] is filed under the species Homo sapiens. The assay can be described thus: Concentration to achieve half-maximal inhibition of acid-induced swelling in human platelets using platelet swelling assay. Format: functional. The procedure, abridged:
(§1)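 Human platelet-rich plasma from citrated venous blood (centrifuged 1000 rpm, 20 min, RT; pH adjusted to 7.4; used within 4–5 h). Final 2 × 10^8 platelets/mL in pH 6.6 buffer: 120 mM Na propionate, 20 mM K propionate, 20 mM HEPES, 10 mM glucose, 5 mM KCl, 1 mM MgCl2, 1 mM CaCl2, 0.86% DMSO. Swelling followed as absorbance drop at 680 nm over 4 min.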

The target in assay [2] is Sodium/hydrogen exchanger (Oryctolagus cuniculus, UniProt P23791+P50482+P26432). The assay can be described thus: Sodium/hydrogen exchanger antiport activity was measured using [22]Na+ uptake inhibition assay in acidified rabbit erythrocytes. The class given is cell-based. The procedure, abridged: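 Acidified rabbit erythrocytes; 22Na+ uptake measured in incubation buffer containing 10 mM Na+. Na+/H+-dependent uptake taken as the EIPA-sensitive portion of 22Na+ uptake.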

Assay [3] is filed under the species Homo sapiens. The assay can be described thus: Concentration to achieve half-maximal inhibition of acid-induced swelling in human platelets using platelet swelling assay(PSA). Format: functional. The procedure, abridged:
as §1

On to `COC1c2cc(C)c(C(=O)N=C(N)N)cc2S(=O)(=O)C1(C)C` (stereo not drawn), for which the concentration for half-maximal inhibition (IC50) (in general, the point on the concentration scale where inhibition reaches its midpoint) in the assay listed under Homo sapiens [1] is 138 nM; in assay [2], 27 nM.
For `Cc1cc2c(cc1C(=O)N=C(N)N)S(=O)(=O)C(C)(C)CO2`, in that order: 843 nM and 36 nM.
For `Cc1cc2c(cc1C(=O)N=C(N)N)S(=O)(=O)CC2C` (stereo not drawn), in that order: 182 nM and 44 nM.
For `Cc1cc2c(cc1C(=O)N=C(N)N)S(=O)(=O)CCC21OCCO1`, in that order: 1180 nM and 130 nM.
Consider `Cc1cc2c(cc1C(=O)N=C(N)N)S(=O)(=O)CCCO2`, for which the results for the IC50 (in the assay filed under Homo sapiens [1]; in assay [2]) were 537 nM and 28 nM, respectively.
`Cc1cc2c(cc1C(=O)N=C(N)N)S(=O)(=O)C/C2=N\O`: the IC50 in the assay listed under Homo sapiens [1] was determined as 197 nM; in assay [2] it was 16 nM.
In the case of `COC1CS(=O)(=O)c2cc(C(=O)N=C(N)N)ccc21` (stereo not drawn), the half-maximal inhibitory concentration (IC50) in the assay listed under Homo sapiens [1] was greater than 100000 nM; in assay [2], 700 nM.
For `Cc1cc2c(cc1C(=O)N=C(N)N)S(=O)(=O)C(C)(C)C2(C)O` (stereo not drawn) the same measures were 102 nM and 17 nM.
As to `Cc1cc2c(cc1C(=O)N=C(N)N)S(=O)(=O)C(C)(C)C2C` (stereo not drawn), the results for the IC50 (in the assay listed under Homo sapiens [1]; in assay [2]) were 306 nM and 14 nM, respectively.
For `Cc1cc2c(cc1C(=O)N=C(N)N)S(=O)(=O)CC2C(C)C` (stereo not drawn), in that order: 77 nM and 21 nM.
For `CCC1CS(=O)(=O)c2cc(C(=O)N=C(N)N)c(C)cc21` (stereo not drawn), the results for the concentration for half-maximal inhibition (IC50) (in the assay listed under Homo sapiens [1]; in assay [2]) were 78 nM and 24 nM, respectively.
For `Cc1cc2c(cc1C(=O)N=C(N)N)S(=O)(=O)CCCC2`, in that order: 274 nM and 19 nM.
In the case of `N=C(N)NC(=O)c1ccc2c(c1)S(=O)(=O)CC2O` (stereo not drawn), the values for the IC50 (in the assay filed under Homo sapiens [1]; in assay [2]) were greater than 100000 nM and 1500 nM, respectively.
For `CC1=C(N)c2cc(C)c(C(=O)N=C(N)N)cc2S1(=O)=O` the same measures were 2320 nM and 56 nM.
Turning to `Cc1cc2c(cc1C(=O)N=C(N)N)S(=O)(=O)CC2(C)O` (stereo not drawn), the half-inhibitory concentration (IC50) stood at 115 nM in the assay listed under Homo sapiens [1] and 30 nM in assay [2].
For the compound `Cc1cc2c(cc1C(=O)N=C(N)N)S(=O)(=O)CC2`, the IC50 in the assay filed under Homo sapiens [1] was 587 nM; in assay [2] it was 60 nM.
For `Cc1cc2c(cc1C(=O)N=C(N)N)S(=O)(=O)CCC2`, in that order: 14300 nM and 95 nM.
For `Cc1cc2c(cc1C(=O)N=C(N)N)S(=O)(=O)CC21OCCO1`, in that order: 485 nM and 60 nM.
For `CC1(C)CC(C)(C)S(=O)(=O)c2cc(C(=O)N=C(N)N)ccc21`, in that order: 2080 nM and 360 nM.
As for `Cc1cc2c(cc1C(=O)N=C(N)N)S(=O)(=O)C(C)(C)CC2C` (stereo not drawn), the results for the IC50 (in the assay filed under Homo sapiens [1]; in assay [2]) were 1100 nM and 38 nM, respectively.
Consider `C=C1CCS(=O)(=O)c2cc(C(=O)N=C(N)N)c(C)cc21`, for which the IC50 is 29 nM in assay [2] and 1370 nM in the assay listed under Homo sapiens [3].
As to `Cc1cc2c(cc1C(=O)N=C(N)N)S(=O)(=O)CC2N` (stereo not drawn), the half-maximal inhibitory concentration (IC50) in the assay listed under Homo sapiens [1] stood at 692 nM; in assay [2] it was 116 nM.
For `C=C1c2cc(C)c(C(=O)N=C(N)N)cc2S(=O)(=O)C1(C)C` the same measures were 114 nM and 13 nM.
For `Cc1cc2c(cc1C(=O)N=C(N)N)S(=O)(=O)CC2(O)Cc1ccccc1` (stereo not drawn), in that order: 157 nM and 43 nM.
For `N=C(N)NC(=O)c1ccc2c(c1)S(=O)(=O)CC2` the same measures were greater than 100000 nM and 790 nM.
Take `Cc1cc2c(cc1C(=O)N=C(N)N)S(=O)(=O)CCC2C` (stereo not drawn): the IC50 in the assay filed under Homo sapiens [1] amounted to 655 nM; in assay [2] it was 45 nM.
As for `CC1(C)CCS(=O)(=O)c2cc(C(=O)N=C(N)N)ccc21`, the IC50 in assay [2] is reported as 2200 nM.
As to `Cc1cc2c(cc1C(=O)N=C(N)N)S(=O)(=O)CC2O` (stereo not drawn), the 50% inhibitory concentration (IC50) in the assay listed under Homo sapiens [1] stood at 1050 nM; in assay [2] it was 70 nM.
For `CC(C)=C1CS(=O)(=O)c2cc(C(=O)N=C(N)N)c(C)cc21`, in that order: 5030 nM and 54 nM.
Turning to `Cc1cc2c(cc1C(=O)N=C(N)N)S(=O)(=O)CCC2=O`, the IC50 in the assay listed under Homo sapiens [1] was 3670 nM; in assay [2], 96 nM.
Consider `Cc1cc(-n2cccc2)c(S(C)(=O)=O)cc1C(=O)N=C(N)N` [ENIPORIDE], for which the midpoint of inhibition in the assay filed under Homo sapiens [1], the IC50, lay at 32 nM.
Same read-out and setting: in the case of `CC(C)c1ccc(C(=O)N=C(N)N)cc1S(C)(=O)=O` [CARIPORIDE] it was 117 nM.
`COC1(C)CS(=O)(=O)c2cc(C(=O)N=C(N)N)c(C)cc21` (stereo not drawn): the IC50 is 321 nM in the assay filed under Homo sapiens [1] and 40 nM in assay [2].
For `COC1CS(=O)(=O)c2cc(C(=O)N=C(N)N)c(C)cc21` (stereo not drawn), in that order: 208 nM and 96 nM.
As for `CO/N=C1\CS(=O)(=O)c2cc(C(=O)N=C(N)N)c(C)cc21`, the IC50 in the assay listed under Homo sapiens [1] turned out to be 521 nM; in assay [2], 45 nM.
Regarding `Cc1cc2c(cc1C(=O)N=C(N)N)S(=O)(=O)C(C)(C)C2=O`, the figures for the IC50 (in the assay filed under Homo sapiens [1]; in assay [2]) were 354 nM and 93 nM, respectively.
For `Cc1cc2c(cc1C(=O)N=C(N)N)S(=O)(=O)C(C)(C)C2O` (stereo not drawn) the same measures were 258 nM and 28 nM.
For `CCC1(O)CS(=O)(=O)c2cc(C(=O)N=C(N)N)c(C)cc21` (stereo not drawn), the values for the half-inhibitory concentration (IC50) (in the assay listed under Homo sapiens [1]; in assay [2]) were 77 nM and 34 nM, respectively.
